Measured values from article PMC2805920 (Biochemical Journal, 2009).

Columns and labels:
[1] = tested on: 135nt-ssDNA; experiment: EMSA, binding to 32P-labelled 135nt-ssDNA; set-up: species or system Trypanosoma cruzi
[2] = tested on: 135bp-dsDNA; experiment: EMSA, binding to 32P-labelled 135bp-dsDNA; set-up: species or system Trypanosoma cruzi; settings: peptide 0.9-30 μM
[3] = tested on: 130nt-RNA; experiment: EMSA, binding to 32P-labelled 130nt-RNA; set-up: species or system Trypanosoma cruzi; settings: peptide 9 to 30 μM
Method in brief: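 The probe was a T7 transcript radiolabelled with [α-32P]UTP, gel-purified and desalted on Sephadex G-50. Probe (0.72 nM) was incubated with increasing peptide for 30 min at 37 °C. Peptide stocks were 500 μM in PBS with 30 μM ZnCl2. Gels were dried and phosphorimaged. Kd is the peptide concentration giving 50 % RNA bound, from a Hill-equation fit.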

[4] = tested on: stable duplexes; settings: read-out: Conc50, concentration required to reach the formation of 50% of stable duplexes as a measure of NAC activity; NO = no observed activity; cited from earlier work
[5] = tested on: 29/mm29c DNA duplex; experiment: DNA-melting assay on mismatched duplex; assay type: biochemical; settings: 1 μM peptide, 32P-29mer/mm29c duplex
Method in brief: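 A 32P-29mer and its complementary strand carrying four internal mismatches (mm29c) were annealed in water: 5 min at 95 °C, NaCl added to 50 mM, then slowly cooled to 22 °C. It was incubated 5 min at 25–55 °C, sampled every 5 °C into ice-cold tRNA/SDS/Ficoll stop mix, run on native 15 % PAGE and phosphorimaged.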

Substance	ssDNA-binding affinity (in words) [1]	dsDNA-binding affinity (in words) [2]	RNA-binding affinity (in words) [3]	EC50 [4]	effect on the Tm of the mismatched DNA duplex (in words) [5]
LT……CPHCDSTLTGFSGLVSHCRSFHP [compound 5032]	very low affinity	no affinity	complete loss of affinity	> 30 µM	does not have any influence on the Tm
TVPPSAREEDVSPV…TLTRRRKEKC [compound 5030]	–	complete loss of binding affinity	eliminated	> 30 µM	does not have any influence on the Tm
